Measurements reported in ChEMBL document CHEMBL1131242, “6beta-Acetoxynortropane: a potent muscarinic agonist with apparent selectivity toward M2-receptors” (J Med Chem, 1998).
Where a chain is given by its changes, count along the chain named.

Columns and labels:
[1] = biological target: T1, Muscarinic acetylcholine receptor M3 (Homo sapiens, UniProt P20309); assay: Inhibition of binding of [3H]quinuclidinyl benzilate to muscarinic receptors in membranes of CHO cells transfected with […] Muscarinic acetylcholine receptor M3; format: cell membranes; conditions: concentration not given here
Target sequence in this assay (P20309 whole entry, looked up): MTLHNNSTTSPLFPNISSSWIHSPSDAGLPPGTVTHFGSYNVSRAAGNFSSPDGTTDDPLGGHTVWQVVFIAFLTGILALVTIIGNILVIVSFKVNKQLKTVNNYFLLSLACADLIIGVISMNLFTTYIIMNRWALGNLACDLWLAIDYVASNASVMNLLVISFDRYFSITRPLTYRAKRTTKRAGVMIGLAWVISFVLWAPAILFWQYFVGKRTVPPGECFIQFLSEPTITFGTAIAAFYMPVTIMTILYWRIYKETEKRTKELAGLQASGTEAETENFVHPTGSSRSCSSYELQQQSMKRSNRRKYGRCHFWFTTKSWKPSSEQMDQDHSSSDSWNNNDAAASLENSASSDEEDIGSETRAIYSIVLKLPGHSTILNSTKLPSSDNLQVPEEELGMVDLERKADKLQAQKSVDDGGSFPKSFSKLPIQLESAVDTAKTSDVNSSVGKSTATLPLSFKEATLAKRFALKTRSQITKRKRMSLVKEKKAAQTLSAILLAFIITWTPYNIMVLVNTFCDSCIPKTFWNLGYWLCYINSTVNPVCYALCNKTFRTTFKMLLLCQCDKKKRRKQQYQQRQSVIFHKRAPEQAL

[2] = biological target: T2, Muscarinic acetylcholine receptor M1 (Rattus norvegicus, UniProt P08482); assay: Inhibition of binding of [3H]quinuclidinyl benzilate to Muscarinic acetylcholine receptor M1 in rat cerebral cortical membranes at 100 uM concentration; format: cell membranes, Membrane
T2 sequence (P08482 whole entry): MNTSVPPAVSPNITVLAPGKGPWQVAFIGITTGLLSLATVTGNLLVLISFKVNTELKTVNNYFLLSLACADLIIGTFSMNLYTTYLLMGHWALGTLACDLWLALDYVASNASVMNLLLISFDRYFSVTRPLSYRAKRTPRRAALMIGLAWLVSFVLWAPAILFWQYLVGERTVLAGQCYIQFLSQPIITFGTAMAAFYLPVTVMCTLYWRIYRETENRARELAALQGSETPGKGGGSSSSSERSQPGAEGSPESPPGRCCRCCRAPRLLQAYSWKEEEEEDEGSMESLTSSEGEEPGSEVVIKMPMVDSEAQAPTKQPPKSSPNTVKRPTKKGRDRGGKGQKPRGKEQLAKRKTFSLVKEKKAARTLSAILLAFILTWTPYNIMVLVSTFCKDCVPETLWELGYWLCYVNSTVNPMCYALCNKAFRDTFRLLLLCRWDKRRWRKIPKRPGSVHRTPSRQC
In short: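 Rat cortical membranes with 0.2 nM [3H]quinuclidinyl benzilate in HEPES pH 7.4 with 10 mM MgCl2 and 100 mM NaCl, 30 min at 37 °C, triplicate. Atropine 1 µM defined nonspecific binding. Percent inhibition was read at 100 µM test agent; mean ± SEM, n = 4.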

[3] = biological target: T2, Muscarinic acetylcholine receptor M1; assay: The compound was evaluated for inhibition of binding of [3H]quinuclidinyl benzilate to Muscarinic acetylcholine receptor M1 in Rat Cerebral Cortical Membranes
In short: (§1)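 Rat cerebral cortex membranes were homogenised in 50 mM Tris-HCl pH 7.4 and diluted in HEPES binding buffer. They were incubated with 0.2 nM [3H]quinuclidinyl benzilate in 20 mM HEPES pH 7.4 with 10 mM MgCl2 and 100 mM NaCl for 30 min at 37 °C, in triplicate. Nonspecific binding used 1 µM atropine. Filtration was followed by scintillation counting.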

[4] = biological target: T1, Muscarinic acetylcholine receptor M3; assay: Inhibition of binding of [3H]quinuclidinyl benzilate to human Muscarinic acetylcholine receptor M3 in membranes of transfected CHO cells at 100 uM concentration; conditions: Membrane
Target sequence in this assay (P20309 whole entry, looked up): as the sequence (P20309 whole entry, looked up) above

[5] = biological target: T3, Muscarinic acetylcholine receptor M1 (Homo sapiens) (UniProt P11229); assay: Percentage inhibition of binding of [3H]quinuclidinyl benzilate to […] Muscarinic acetylcholine receptor M1 transfected in membranes of CHO cells; format: cell membranes; conditions: concentration not given here
T3 sequence (whole entry): T2 sequence (P08482 whole entry) with V5A, S254T, S309P, K320R, G337A, V413I

[6] = biological target: T4, Neuronal acetylcholine receptor; alpha4/beta2 (Rattus norvegicus) (UniProt P09483+P12390); assay: (§2) The compound was evaluated for percentage inhibition of binding of [3H]- nicotine to Nicotinic acetylcholine receptor alpha4-beta2 in Rat Cerebral Cortical Membranes; format: protein-complex assay; design: concentration or dose not given beside the values; conditions: concentration not given here
In short: (§3)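 Rat cerebral cortex membranes with 0.2 nM [3H]nicotine in HEPES binding buffer pH 7.4 containing 200 µM diisopropyl fluorophosphate. Incubation was 120 min at 0–4 °C, in triplicate. Nonspecific binding used 1 µM nicotine. Samples were filtered through polyethylenimine-soaked GF/B filters and counted.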

[7] = biological target: T5, Muscarinic acetylcholine receptor M1 (Rattus norvegicus) (UniProt P08482); assay: Percentage inhibition of binding of [3H]quinuclidinyl benzilate to muscarinic acetylcholine receptor M1 in rat cerebral cortical membranes; format: cell membranes; design: concentration or dose not given beside the values; conditions: Membrane, concentration not given here; in short: as §1
T5 sequence (whole entry): T2 sequence (P08482 whole entry)

[8] = biological target: T4, Neuronal acetylcholine receptor; alpha4/beta2 (Rattus norvegicus); assay: Inhibition of binding of [3H]nicotine to Nicotinic acetylcholine receptor alpha4-beta2 in rat cerebral cortical membranes at 100 uM concentration; format: cell membranes; conditions: Membrane
In short: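 [3H]nicotine (0.2 nM) binding to rat cortical membranes, with 200 µM diisopropyl fluorophosphate, 120 min at 0–4 °C, triplicate. Nonspecific binding with 1 µM nicotine. Percent inhibition at 100 µM test agent; mean ± SEM, n = 4.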

[9] = biological target: T6, Muscarinic acetylcholine receptor M2 (Homo sapiens, UniProt P08172); assay: Inhibition of binding of [3H]quinuclidinyl benzilate to muscarinic receptors in membranes of CHO cells transfected with Muscarinic acetylcholine receptor M2; format: cell membranes
T6 sequence (P08172 whole entry): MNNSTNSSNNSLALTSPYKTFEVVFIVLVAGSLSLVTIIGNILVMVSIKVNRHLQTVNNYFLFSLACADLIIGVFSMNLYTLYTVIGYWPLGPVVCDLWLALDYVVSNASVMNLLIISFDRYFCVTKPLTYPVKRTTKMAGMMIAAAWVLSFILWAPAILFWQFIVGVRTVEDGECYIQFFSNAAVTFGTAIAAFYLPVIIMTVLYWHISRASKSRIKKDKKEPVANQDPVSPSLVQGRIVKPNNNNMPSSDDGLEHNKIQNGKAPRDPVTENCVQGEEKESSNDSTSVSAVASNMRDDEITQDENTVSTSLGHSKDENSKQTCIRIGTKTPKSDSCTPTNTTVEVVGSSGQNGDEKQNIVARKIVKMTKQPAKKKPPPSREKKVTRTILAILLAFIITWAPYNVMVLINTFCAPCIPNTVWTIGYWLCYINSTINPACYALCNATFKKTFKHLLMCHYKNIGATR

[10] = biological target: Muscarinic acetylcholine receptor M2 (Homo sapiens) (UniProt P08172); assay: Inhibition of binding of [3H]quinuclidinyl benzilate to Muscarinic acetylcholine receptor M2 in membranes of transfected CHO cells
[11] = biological target: T3, Muscarinic acetylcholine receptor M1 (Homo sapiens); assay: Percentage inhibition of binding of [3H]quinuclidinyl benzilate to muscarinic receptors in membranes of CHO cells transfected with Muscarinic acetylcholine receptor M1; format: cell membranes; conditions: concentration not given here
In short: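 Membranes from CHO cells expressing human M1–M4 receptors in 25 mM sodium phosphate pH 7.4 with 5 mM MgCl2, 30 min at 37 °C, triplicate. [3H]quinuclidinyl benzilate was 0.2 nM for M1 and M3 and 0.1 nM for M2 and M4. Nonspecific binding used 10 µM atropine for M1 and 1 µM for the others.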

[12] = biological target: Muscarinic acetylcholine receptor M4 (Homo sapiens) (UniProt P08173); assay: Inhibitory activity against [3H]-cyclic AMP accumulation in CHO transfected cells mediated by Muscarinic acetylcholine receptor M4
[13] = biological target: T7, Muscarinic acetylcholine receptor M4 (Homo sapiens, UniProt P08173); assay: Inhibition of binding of [3H]quinuclidinyl benzilate to muscarinic receptors in membranes of CHO cells transfected with Muscarinic acetylcholine receptor M4; format: cell membranes
T7 sequence (P08173 whole entry): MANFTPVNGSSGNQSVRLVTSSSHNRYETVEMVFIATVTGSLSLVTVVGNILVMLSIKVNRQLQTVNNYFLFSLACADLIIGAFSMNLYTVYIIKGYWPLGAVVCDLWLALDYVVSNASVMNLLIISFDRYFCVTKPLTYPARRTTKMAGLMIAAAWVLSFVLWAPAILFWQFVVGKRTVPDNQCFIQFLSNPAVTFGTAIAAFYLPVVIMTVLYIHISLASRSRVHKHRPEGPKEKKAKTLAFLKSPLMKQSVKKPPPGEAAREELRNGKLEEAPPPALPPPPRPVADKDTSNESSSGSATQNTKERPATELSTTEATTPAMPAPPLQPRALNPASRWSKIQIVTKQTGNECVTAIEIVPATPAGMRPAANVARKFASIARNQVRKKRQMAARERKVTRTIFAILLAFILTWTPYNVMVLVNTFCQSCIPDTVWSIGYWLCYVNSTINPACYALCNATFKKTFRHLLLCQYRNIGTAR

[14] = biological target: Muscarinic acetylcholine receptor M2 (Homo sapiens) (UniProt P08172); assay: Inhibition of binding of 0.1 nM [3H]quinuclidinyl benzilate to Muscarinic acetylcholine receptor M2 in membranes of transfected CHO cells in the presence of 10 uM GTP
[15] = biological target: T6, Muscarinic acetylcholine receptor M2; assay: Inhibitory activity against [3H]quinuclidinyl Benzilate binding to Muscarinic acetylcholine receptor M2 in the presence of GTP
In short: (§4)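 Membranes from CHO cells expressing human M2 receptor. Competition against 0.1 nM [3H]quinuclidinyl benzilate in 25 mM sodium phosphate pH 7.4, 5 mM MgCl2, without or with 10 μM GTP; 30 min at 37 °C, triplicate. Nonspecific binding with 1 μM atropine. Filtration, scintillation counting.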

[16] = biological target: Muscarinic acetylcholine receptor M1 (Homo sapiens) (UniProt P11229); assay: Inhibitory activity against stimulation of [3H]inositol monophosphate accumulation in [3H]inositol-labelled CHO transfected cells mediated by Muscarinic acetylcholine receptor M1
Target sequence in this assay (P11229 whole entry, looked up): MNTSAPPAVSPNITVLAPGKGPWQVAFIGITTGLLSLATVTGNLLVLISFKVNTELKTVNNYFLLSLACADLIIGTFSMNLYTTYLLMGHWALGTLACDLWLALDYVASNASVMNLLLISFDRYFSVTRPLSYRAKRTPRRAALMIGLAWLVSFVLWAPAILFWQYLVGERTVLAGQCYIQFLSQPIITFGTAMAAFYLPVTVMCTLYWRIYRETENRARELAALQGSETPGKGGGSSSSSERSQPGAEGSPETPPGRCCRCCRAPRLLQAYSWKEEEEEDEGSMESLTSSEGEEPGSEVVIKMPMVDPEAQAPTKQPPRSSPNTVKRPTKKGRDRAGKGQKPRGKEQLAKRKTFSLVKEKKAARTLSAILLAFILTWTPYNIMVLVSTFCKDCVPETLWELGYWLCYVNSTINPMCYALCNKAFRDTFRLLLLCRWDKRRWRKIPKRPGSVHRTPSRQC

[17] = biological target: Muscarinic acetylcholine receptor M2 (Homo sapiens) (UniProt P08172); assay: Inhibition of binding of 0.1 nM [3H]quinuclidinyl benzilate to Muscarinic acetylcholine receptor M2 in membranes of transfected CHO cells in the absence of GTP
[18] = biological target: Muscarinic acetylcholine receptor M4 (Homo sapiens) (UniProt P08173); assay: Inhibition of binding of [3H]quinuclidinyl benzilate to Muscarinic acetylcholine receptor M4 in membranes of transfected CHO cells
[19] = biological target: T6, Muscarinic acetylcholine receptor M2; assay: Inhibitory activity against [3H]quinuclidinyl Benzilate binding to Muscarinic acetylcholine receptor M2 in the absence of GTP; in short: as §4
[20] = biological target: T1, Muscarinic acetylcholine receptor M3; assay: Percentage inhibition of binding of [3H]quinuclidinyl benzilate to muscarinic receptors in membranes of CHO cells transfected with Muscarinic acetylcholine receptor M3; format: cell membranes; conditions: concentration not given here
Target sequence in this assay (P20309 whole entry, looked up): as the sequence (P20309 whole entry, looked up) above

[21] = biological target: T1, Muscarinic acetylcholine receptor M3; assay: Inhibitory activity against stimulation of [3H]inositol monophosphate accumulation in [3H]inositol-labelled CHO transfected cells mediated by Muscarinic acetylcholine receptor M3
Target sequence in this assay (P20309 whole entry, looked up): as above

[22] = biological target: Muscarinic acetylcholine receptor M3 (Rattus norvegicus) (UniProt P08483); conditions: Membrane; 300 uM
Muscarinic acetylcholine receptor M3 (Rattus norvegicus), sequence (P08483 whole entry, looked up): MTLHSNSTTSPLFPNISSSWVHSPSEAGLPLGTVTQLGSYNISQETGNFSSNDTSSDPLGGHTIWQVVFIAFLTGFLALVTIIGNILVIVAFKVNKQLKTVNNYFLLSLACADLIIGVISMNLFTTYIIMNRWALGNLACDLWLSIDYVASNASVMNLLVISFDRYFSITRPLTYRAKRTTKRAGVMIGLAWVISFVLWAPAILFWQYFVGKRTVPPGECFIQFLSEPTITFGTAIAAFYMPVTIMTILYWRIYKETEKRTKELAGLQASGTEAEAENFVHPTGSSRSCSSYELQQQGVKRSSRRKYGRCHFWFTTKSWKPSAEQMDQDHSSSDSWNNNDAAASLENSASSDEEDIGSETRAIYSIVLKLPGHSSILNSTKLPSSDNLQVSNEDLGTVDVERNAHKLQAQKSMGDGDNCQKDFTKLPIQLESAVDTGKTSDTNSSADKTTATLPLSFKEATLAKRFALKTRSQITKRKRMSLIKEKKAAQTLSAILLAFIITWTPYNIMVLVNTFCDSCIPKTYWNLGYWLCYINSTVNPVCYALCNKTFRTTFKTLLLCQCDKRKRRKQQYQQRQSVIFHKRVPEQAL

[23] = biological target: T8, Neuronal acetylcholine receptor; alpha4/beta2 (Rattus norvegicus, UniProt P09483+P12390); assay: as §2; format: protein-complex assay; in short: as §3
T8 sequence (P09483 whole entry): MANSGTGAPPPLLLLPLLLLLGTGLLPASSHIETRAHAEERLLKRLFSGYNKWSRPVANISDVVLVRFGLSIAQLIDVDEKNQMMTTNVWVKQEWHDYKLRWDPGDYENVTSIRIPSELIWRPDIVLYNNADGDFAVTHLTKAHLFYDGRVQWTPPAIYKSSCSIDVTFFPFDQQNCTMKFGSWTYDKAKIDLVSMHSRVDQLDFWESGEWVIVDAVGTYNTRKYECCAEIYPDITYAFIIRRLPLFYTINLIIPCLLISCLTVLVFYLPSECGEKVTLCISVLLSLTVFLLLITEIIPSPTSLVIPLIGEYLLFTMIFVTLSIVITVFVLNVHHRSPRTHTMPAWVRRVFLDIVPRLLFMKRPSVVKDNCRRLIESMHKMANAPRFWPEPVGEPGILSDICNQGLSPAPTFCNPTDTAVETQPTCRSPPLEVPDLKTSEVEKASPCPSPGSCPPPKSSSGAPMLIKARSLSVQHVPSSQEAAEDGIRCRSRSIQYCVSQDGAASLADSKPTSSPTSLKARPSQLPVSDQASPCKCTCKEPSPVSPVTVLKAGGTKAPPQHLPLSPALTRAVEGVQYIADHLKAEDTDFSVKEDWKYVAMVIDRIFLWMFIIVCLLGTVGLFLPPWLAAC
T8 sequence (P12390 whole entry): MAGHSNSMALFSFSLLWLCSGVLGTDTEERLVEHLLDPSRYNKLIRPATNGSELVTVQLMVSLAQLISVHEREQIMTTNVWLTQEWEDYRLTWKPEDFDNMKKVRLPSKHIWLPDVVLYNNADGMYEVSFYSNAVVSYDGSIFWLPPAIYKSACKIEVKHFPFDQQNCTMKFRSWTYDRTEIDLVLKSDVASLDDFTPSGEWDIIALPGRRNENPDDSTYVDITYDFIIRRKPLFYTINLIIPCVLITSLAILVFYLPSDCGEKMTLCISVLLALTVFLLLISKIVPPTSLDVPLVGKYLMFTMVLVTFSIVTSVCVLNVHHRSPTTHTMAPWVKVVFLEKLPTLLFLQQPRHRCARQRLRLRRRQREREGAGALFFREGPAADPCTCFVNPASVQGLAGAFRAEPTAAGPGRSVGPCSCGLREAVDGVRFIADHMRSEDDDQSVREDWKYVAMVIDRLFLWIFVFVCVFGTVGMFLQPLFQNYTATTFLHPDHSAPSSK

[24] = biological target: T1, Muscarinic acetylcholine receptor M3; assay: Inhibition of binding of [3H]quinuclidinyl benzilate to muscarinic receptors in membranes of CHO cells transfected with Muscarinic acetylcholine receptor M3; format: cell membranes
Target sequence in this assay (P20309 whole entry): as the sequence (P20309 whole entry, looked up) above

[25] = biological target: Muscarinic acetylcholine receptor M1 (Homo sapiens) (UniProt P11229); assay: Inhibition of binding of [3H]quinuclidinyl benzilate to human Muscarinic acetylcholine receptor M1 in membranes of transfected CHO cells at 300 uM concentration; conditions: Membrane
Target sequence in this assay (P11229 whole entry, looked up): as the sequence (P11229 whole entry, looked up) above

[26] = biological target: T8, Neuronal acetylcholine receptor; alpha4/beta2; assay: Inhibition of binding of [3H]nicotine to Nicotinic acetylcholine receptor alpha4-beta2 in rat cerebral cortical membranes; format: cell membranes, Membrane; in short: as §3
[27] = biological target: T2, Muscarinic acetylcholine receptor M1; assay: Affinity versus [3H]oxotremorine M (agonist) binding to Muscarinic acetylcholine receptor M1 in Rat Cerebral Cortical Membranes, (Kd=[…])
[28] = biological target: T2, Muscarinic acetylcholine receptor M1; assay: Inhibition of binding of [3H]oxotremorine M to Muscarinic acetylcholine receptor M1 in rat cerebral cortical membranes; format: cell membranes, Membrane
In short: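 Agonist radioligand assay: rat cortical membranes with 2 nM [3H]oxotremorine M in 25 mM sodium phosphate pH 7.4 with 5 mM MgCl2, 2 h at 25 °C, in triplicate. Nonspecific binding used 5 µM atropine. Filtration followed by scintillation counting.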

COC(=O)C1=CCC2CCC1N2C (stereo not drawn)
inhibition [1]: 28%
Ki [2]: 25000 nM
Ki [3]: 25000 nM
inhibition [4]: 28%
inhibition [5]: 26%

COC(=O)[C@H]1CC2NC1CC[C@H]2OC(C)=O (stereo partly drawn)
inhibition [6]: 19%
inhibition [7]: 1%
inhibition [8]: 19%

CC(=O)O[C@@H]1CCC2NC1C[C@@H]2S(=O)(=O)c1ccccc1 (stereo partly drawn)
inhibition [6]: 10%
inhibition [7]: 6%
inhibition [8]: 10%

CC(=O)OC(C)C[N+](C)(C)C (stereo not drawn) [METHACHOLINE]
Ki [9]: 59 nM
Ki [10]: 59 nM
inhibition [11]: 8%
IC50 [12]: 700 nM
Ki [13]: 1600 nM
IC50 [14]: 5200 nM
IC50 [15]: 5200 nM
EC50 [16]: 400 nM
IC50 [17]: 380 nM
Ki [18]: 1600 nM
IC50 [19]: 380 nM
inhibition [20]: 34%
EC50 [21]: 120 nM

C[N+](C)(C)CCOC(N)=O
inhibition [22]: 16%

CC(=O)O[C@H]1CCC2NC1C[C@@H]2S(=O)(=O)c1ccccc1 (stereo partly drawn)
inhibition [6]: 16%
inhibition [7]: 0%
inhibition [8]: 16%

COC(=O)C1CC2CCCC1N2 (stereo not drawn)
Ki [9]: 480 nM
Ki [23]: 150 nM
Ki [10]: 480 nM
inhibition [11]: 24%
Ki [13]: 7900 nM
Ki [24]: 18000 nM
Ki [18]: 7900 nM
inhibition [25]: 24%
Ki [26]: 150 nM
Ki [27]: 260 nM
Ki [28]: 260 nM

COC(=O)C1CC2NC1CCC21SCCS1 (stereo not drawn)
inhibition [6]: 36%
inhibition [7]: 3%
inhibition [8]: 36%

COC(=O)C1C(O)CC2CCC1N2C (stereo not drawn)
inhibition [11]: 13%
inhibition [6]: 11%
inhibition [7]: 27%
inhibition [8]: 11%
inhibition [4]: 28%
inhibition [20]: 19%
